Data: ChEMBL document CHEMBL4422642, “Antiproliferative and Antimigratory Effects of a Novel YAP-TEAD Interaction Inhibitor Identified Using in Silico Molecular Docking” (J Med Chem, 2019)
Calls of active or inactive are those of the source. The rule behind the calls is not given here.

Assays:
HeLa [1] = assay: Inhibition of TEAD in human HeLa cells assessed as reduction in CCN1 m-RNA expression incubated for 2 hrs followed by compound wash out and re-treatment for 4 hrs by NanoGlo assay; format: cell-based
HeLa [2] = assay: Inhibition of TEAD in human HeLa cells assessed as reduction in CTGF m-RNA expression incubated for 2 hrs followed by compound wash out and re-treatment for 4 hrs by NanoGlo assay; format: cell-based
[3] = Inhibition of TEAD in rat VSMC assessed as reduction in CTGF m-RNA expression incubated for 2 hrs followed by compound wash out and re-treatment for 4 hrs by NanoGlo assay
HeLa [4] = assay: Antiproliferative activity against human HeLa cells assessed as reduction in EdU incorporation after 24 hrs by Hoechst 33342 staining-based fluorescence assay; format: functional, cell-based
Procedure, shortened: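 Click-iT EdU assay. Cells were treated with compound for 24 h total, with 10 μM EdU present for the final labeling period. Cells were then fixed in 4% formaldehyde, stained for EdU and counterstained with Hoechst 33342 for 20 min. EdU-positive nuclei were counted in at least three fields per well; n = 4.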

VSMC [5] = assay: Antimigratory activity in rat VSMC incubated for overnight followed by media replacement and measured every hour for 24 hrs by phase contrast microscopic analysis; format: functional, cell-based
Procedure, shortened: (§1)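 IncuCyte real-time scratch wound assay. Cells were seeded in 96-well plates and grown 36 h, then pretreated overnight with compound. Wells were scratched and the medium was replaced with compound-containing medium. Phase-contrast images of the wound were taken hourly for 24 h and relative wound confluence was calculated; n = 4.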

[6] = Inhibition of TEAD (unknown origin) expressed in human HeLa cells after 6 hrs by nanoluciferase reporter gene assay; format: cell-based
Procedure, shortened: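 HeLa cells stably transduced with a lentiviral 8×TEAD-element secreted nanoluciferase reporter were seeded at 2 × 10^4 cells/well and grown 48 h. They were washed and treated with compound for 2 h, washed again and re-treated for 4 h. Secreted nanoluciferase in the conditioned medium was assayed with NanoGlo; n = 3.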

HeLa [7] = assay: Cytotoxicity against human HeLa cells assessed as reduction in cell viability by measuring ethidium homodimer-1 uptake at 20 uM preincubated for 10 mins followed by ethidium homodimer-1 addition measured after 10 mins by fluorescence assay; format: cell-based
Procedure, shortened: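 Live/dead cell viability assay in HeLa cells. Maximum death was set by treating cells 10 min with 0.1% Triton-X, then 10 min with 0.4 μM ethidium homodimer-1. Fluorescence was read on a plate reader.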

[8] = biological target: T1, Transcriptional enhancer factor TEF-1 (Homo sapiens, UniProt P28347); assay: Binding affinity to TEAD1 (194 to 411 residues) (unknown origin) by ITC assay
T1 sequence (P28347 whole entry, the tested form may be a part): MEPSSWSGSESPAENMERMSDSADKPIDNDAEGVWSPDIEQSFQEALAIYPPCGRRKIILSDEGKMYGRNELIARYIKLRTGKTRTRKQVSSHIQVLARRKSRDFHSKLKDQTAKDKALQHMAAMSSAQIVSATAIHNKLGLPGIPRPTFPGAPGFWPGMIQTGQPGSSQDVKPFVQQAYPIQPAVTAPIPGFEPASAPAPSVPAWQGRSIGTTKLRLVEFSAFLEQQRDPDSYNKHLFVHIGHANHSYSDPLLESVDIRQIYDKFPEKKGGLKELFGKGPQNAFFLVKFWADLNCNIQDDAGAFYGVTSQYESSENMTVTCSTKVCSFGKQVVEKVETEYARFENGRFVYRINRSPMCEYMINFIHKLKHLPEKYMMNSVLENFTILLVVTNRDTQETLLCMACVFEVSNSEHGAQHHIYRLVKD
Procedure, shortened: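 Isothermal titration calorimetry with purified recombinant TEAD1 (residues 194–411). The GST tag was removed by PreScission protease cleavage at 4 °C for 18 h, glutathione was removed by dialysis against PBS, and free GST was removed with glutathione resin.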

[9] = biological target: T1, Transcriptional enhancer factor TEF-1; assay: Inhibition of Gal4-fused TEAD1 (unknown origin) interaction with YAP expressed in human HeLa cells assessed as basal transcriptional activity level up to 100 uM after 6 hrs by nanoluciferase reporter gene assay; format: cell-based
[10] = biological target: T2, Transcriptional enhancer factor TEF-4 (Homo sapiens, UniProt Q15562); assay: Inhibition of Gal4-fused TEAD2 (unknown origin) interaction with YAP expressed in human HeLa cells assessed as basal transcriptional activity level up to 100 uM after 6 hrs by nanoluciferase reporter gene assay; format: cell-based
T2 sequence (Q15562 whole entry, the tested form may be a part): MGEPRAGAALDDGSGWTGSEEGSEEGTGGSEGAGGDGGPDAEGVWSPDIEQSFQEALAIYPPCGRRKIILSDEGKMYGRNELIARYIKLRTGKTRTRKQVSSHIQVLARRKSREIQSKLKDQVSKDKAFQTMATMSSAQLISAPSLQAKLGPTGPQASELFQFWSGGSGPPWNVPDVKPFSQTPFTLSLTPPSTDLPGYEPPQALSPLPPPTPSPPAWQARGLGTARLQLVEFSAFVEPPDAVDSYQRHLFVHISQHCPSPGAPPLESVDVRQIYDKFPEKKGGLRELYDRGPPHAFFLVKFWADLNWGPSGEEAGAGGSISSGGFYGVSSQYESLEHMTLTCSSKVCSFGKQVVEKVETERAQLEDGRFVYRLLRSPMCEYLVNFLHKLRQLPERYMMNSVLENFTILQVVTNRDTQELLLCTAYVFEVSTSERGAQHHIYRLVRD

[11] = biological target: Transcriptional enhancer factor TEF-3 (Homo sapiens, UniProt Q15561); assay: Inhibition of Gal4-fused TEAD4 (unknown origin) interaction with YAP expressed in human HeLa cells assessed as basal transcriptional activity level up to 100 uM after 6 hrs by nanoluciferase reporter gene assay; format: cell-based
Transcriptional enhancer factor TEF-3, sequence (Q15561 whole entry, the tested form may be a part): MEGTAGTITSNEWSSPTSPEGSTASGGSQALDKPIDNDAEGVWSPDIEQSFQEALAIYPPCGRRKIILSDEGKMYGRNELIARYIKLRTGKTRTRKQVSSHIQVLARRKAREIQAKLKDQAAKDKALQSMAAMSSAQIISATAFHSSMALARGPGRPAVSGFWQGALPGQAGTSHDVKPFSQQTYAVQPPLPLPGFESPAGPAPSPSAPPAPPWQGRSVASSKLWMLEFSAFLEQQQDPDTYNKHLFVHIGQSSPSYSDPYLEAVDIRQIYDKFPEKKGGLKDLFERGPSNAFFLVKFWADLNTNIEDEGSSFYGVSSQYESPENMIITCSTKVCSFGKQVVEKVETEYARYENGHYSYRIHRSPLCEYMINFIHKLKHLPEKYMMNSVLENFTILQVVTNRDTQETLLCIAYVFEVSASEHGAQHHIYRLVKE

[12] = biological target: T2, Transcriptional enhancer factor TEF-4; assay: Inhibition of Gal4-fused TEAD2 (unknown origin) interaction with YAP expressed in human HeLa cells assessed as basal transcriptional activity level after 6 hrs by nanoluciferase reporter gene assay; format: cell-based
[13] = biological target: Transcriptional enhancer factor TEF-5 (Homo sapiens, UniProt Q99594); assay: Inhibition of Gal4-fused TEAD3 (unknown origin) interaction with YAP expressed in human HeLa cells assessed as basal transcriptional activity level after 6 hrs by nanoluciferase reporter gene assay; format: cell-based
Transcriptional enhancer factor TEF-5, sequence (Q99594 whole entry, the tested form may be a part): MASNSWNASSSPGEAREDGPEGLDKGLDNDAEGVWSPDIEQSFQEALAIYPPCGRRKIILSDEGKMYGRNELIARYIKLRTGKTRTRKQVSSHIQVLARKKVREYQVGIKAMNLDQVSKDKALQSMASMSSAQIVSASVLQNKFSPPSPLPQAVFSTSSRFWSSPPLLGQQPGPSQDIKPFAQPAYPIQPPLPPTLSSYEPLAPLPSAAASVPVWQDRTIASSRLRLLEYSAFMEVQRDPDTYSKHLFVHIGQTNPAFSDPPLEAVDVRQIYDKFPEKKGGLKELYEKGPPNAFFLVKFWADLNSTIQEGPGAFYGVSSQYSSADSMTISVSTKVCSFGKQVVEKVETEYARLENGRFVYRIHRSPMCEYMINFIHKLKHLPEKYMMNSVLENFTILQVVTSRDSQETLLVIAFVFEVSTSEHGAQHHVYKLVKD

HeLa [14] = assay: Inhibition of TNT1 m-RNA expression in human HeLa cells incubated for 2 hrs followed by compound wash out and re-treatment for 4 hrs by NanoGlo assay; format: functional, cell-based
HeLa [15] = assay: Antimigratory activity in human HeLa cells at 40 to 80 uM incubated for overnight followed by media replacement and measured every hour for 24 hrs by phase contrast microscopic analysis; format: functional, cell-based; procedure, shortened: as §1
Rattus norvegicus [16] = species: Rattus norvegicus; assay: Inhibition of TEAD in rat VSMC assessed as reduction in THBS m-RNA expression at 60 uM by RT-qPCR analysis
Procedure, shortened: (§2)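 Rat aortic VSMCs (male Sprague-Dawley, 10% FCS/DMEM) were treated with 60 μM compound for 6 h; n = 3. Total RNA was reverse-transcribed with random primers and quantified by SYBR Green qPCR. Data were normalized to nonstimulated controls.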

Rattus norvegicus [17] = species: Rattus norvegicus; assay: Inhibition of TEAD in rat VSMC assessed as reduction in MAYDM m-RNA expression at 60 uM by RT-qPCR analysis; procedure, shortened: as §2
Rattus norvegicus [18] = species: Rattus norvegicus; assay: Inhibition of TEAD in rat VSMC assessed as reduction in MYOC m-RNA expression at 60 uM by RT-qPCR analysis; procedure, shortened: as §2
Rattus norvegicus [19] = species: Rattus norvegicus; assay: Inhibition of TEAD in rat VSMC assessed as reduction in CCN1 m-RNA expression at 60 uM by RT-qPCR analysis; procedure, shortened: as §2
VSMC [20] = assay: Inhibition of PGK1 m-RNA expression in rat VSMC at 60 uM by RT-qPCR analysis; format: functional, cell-based; procedure, shortened: as §2
VSMC [21] = assay: Inhibition of TBP m-RNA expression in rat VSMC at 60 uM by RT-qPCR analysis; format: functional, cell-based; procedure, shortened: as §2
VSMC [22] = assay: Inhibition of 36B4 m-RNA expression in rat VSMC at 60 uM by RT-qPCR analysis; format: functional, cell-based; procedure, shortened: as §2
Rattus norvegicus [23] = species: Rattus norvegicus; assay: Inhibition of TEAD in rat VSMC assessed as reduction in CTGF m-RNA expression at 60 uM by RT-qPCR analysis; procedure, shortened: as §2
VSMC [24] = assay: Antiproliferative activity against human VSMC assessed as reduction in EdU incorporation after 18 hrs by Hoechst 33342 staining-based fluorescence assay; format: functional, cell-based
VSMC [25] = assay: Antimigratory activity in […] incubated for overnight followed by media replacement and measured every hour for 24 hrs by phase contrast microscopic analysis; format: functional, cell-based; procedure, shortened: as §1
MCF7 = assay: Antiproliferative activity against human MCF7 assessed as reduction in EdU incorporation up to 40 uM after 24 hrs by Hoechst 33342 staining-based fluorescence assay; format: functional, cell-based
HeLa [26] = assay: Inhibition of Gal4 expression in human HeLa cells assessed as basal transcriptional activity level at 100 uM after 6 hrs by nanoluciferase reporter gene assay; format: functional, cell-based
Rattus norvegicus [27] = species: Rattus norvegicus; assay: Inhibition of TEAD in rat VSMC assessed as reduction in CCN1 protein expression up to 60 uM by Western blot analysis
Procedure, shortened: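 VSMCs were treated with compound over a concentration range for 16 h; n = 4. CCN1 protein in total cell lysates was measured by Western blot with GAPDH probed alongside.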

VSMC [28] = assay: Antiproliferative activity against rat VSMC assessed as reduction in EdU incorporation after 18 hrs by Hoechst 33342 staining-based fluorescence assay; format: functional, cell-based

## Cc1ccc2c(c1)c1c3n2CCNC3CCC1 (stereo not given) [PIRLINDOLE]
HeLa [1]
  inhibition: Dose-dependent effect
HeLa [2]
  inhibition: Dose-dependent effect
[3]
  EC50: 58 µM
HeLa [4]
  Activity: Dose-dependent effect
VSMC [5]
  Activity: Dose-dependent effect
[6]
  IC50: 70 µM
HeLa [7]
  Activity: Non-Toxic
[8]
  Kd: 12 µM
[9]
  inhibition: Active
[10]
  inhibition: Active
[11]
  inhibition: Active
[12]
  IC50: 33 µM
[13]
  IC50: 44 µM
HeLa [14]
  inhibition: inactive
HeLa [15]
  Activity: Active
Rattus norvegicus [16]
  inhibition: Active
Rattus norvegicus [17]
  inhibition: Active
Rattus norvegicus [18]
  inhibition: Active
Rattus norvegicus [19]
  inhibition: Active
VSMC [20]
  inhibition: inactive
VSMC [21]
  inhibition: inactive
VSMC [22]
  inhibition: inactive
Rattus norvegicus [23]
  inhibition: Active
VSMC [24]
  EC50: 1.5 µM
VSMC [25]
  Activity: Dose-dependent effect
MCF7
  Activity: inactive
HeLa [26]
  inhibition: inactive
Rattus norvegicus [27]
  inhibition: Active
VSMC [28]
  Activity: Dose-dependent effect
  EC50: 10 µM
